# In the library only some 2.5% were active in any assay of this set; here they are far more common.
# NLRP3 yeast inh = NALP3 inhibition in yeast; inhibition, % at 10 µM; actives 0.39% (n = 330,000); Yeast reconstituted NLRP3/ASC/caspase-1, beta-gal luminescence, 24 h;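 active means inhibition of 50% or more; inactive means inhibition below 50%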;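 further: plate controls were induced DMSO wells for no effect and uninduced yeast grown without galactose for full effect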
# NALP1 yeast inh = NALP1 inhibition | AID 2071 | S. cerevisiae NALP1/ASC/caspase-1 growth, X-gal OD620, 72 h | actives 0.61% (n = 280,000) | inhibition, % at 10 µM; in the data active means inhibition mostly above about 24%, no sharp cut-off; inactive means mostly below about 32%
# MC4R antag cAMP = human MC4R antagonism in cAMP assay. actives 0.48% (n = 360,000). AID 540295. MC4R-expressing cells, MTII-stimulated cAMP, LANCE TR-FRET. inhibition, % at 6.5 µM. P32245;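 active means inhibition above its plate's cutoff, the mean of tested wells on that plate plus 3 SD, cut at about 29% in these data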;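 further: 0% = Melanotan II alone and 100% = Melanotan II plus saturating MCL0020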
# Target sequence (P32245 whole entry, looked up): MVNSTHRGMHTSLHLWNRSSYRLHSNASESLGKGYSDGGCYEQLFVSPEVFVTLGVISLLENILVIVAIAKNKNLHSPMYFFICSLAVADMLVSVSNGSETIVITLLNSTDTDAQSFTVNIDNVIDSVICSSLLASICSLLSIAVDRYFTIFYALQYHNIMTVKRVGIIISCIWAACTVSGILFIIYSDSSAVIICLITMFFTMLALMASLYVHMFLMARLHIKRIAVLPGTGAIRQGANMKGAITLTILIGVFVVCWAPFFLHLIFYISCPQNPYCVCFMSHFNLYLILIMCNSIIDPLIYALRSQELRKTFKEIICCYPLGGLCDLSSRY
#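 System: U2OS cells stably expressing human melanocortin 4 receptor (MC4R). Reagent: Melanotan II challenge after compound preincubation. Doses: 6.5 µM. Times: 30-min compound, 1-h challenge, 1-h detection, room temperature. Measured by: TR-FRET with Eu-cAMP and labeled anti-cAMP, 671 nm. Replicates: singlicate.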
# Bfl-1 A1 inh = inhibitors of the anti-apoptotic protein A1, read as caspase activation | MEF A1-2A-BIM cells, Caspase-Glo 3/7 luminescence, 3 h; percent of clofoctol response, vehicle zero | caspase activation, % (concentration not given with the values) | actives 0.066% (n = 330,000);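 active means over half of replicate activation scores above 10%, or exactly half above 10 with the replicate mean above 10; inconclusive means replicate mean below 10 yet half the replicates above 10; inactive means over half of replicates below 10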
# Tb MetRS inh = blocks T. brucei methionyl-tRNA synthetase activity; purified T. brucei MetRS, ATP depletion, Kinase-Glo luminescence; actives 0.4% (n = 360,000); inhibition, % at 11.9 µM;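 active means inhibition above a per-plate cutoff of the control wells' mean inhibition plus 3 SD, cut at about 5.5% in these data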;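 further: 0% = DMSO wells median and 100% = median of wells with control inhibitor compound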
#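 Material: parasite MetRS enzyme / Replication: singlicate, one well per compound / Signal: luminescence of leftover ATP / Schedule: 2 h aminoacylation at 25 °C after 15 min preincubation / Medium: HEPES-MgCl2-KCl buffer plus DTT, spermine, BSA, pyrophosphatase / Doses: 11.9 µM single point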
# MC4R barr agon = agonists of human melanocortin 4 receptor (MC4R) beta-arrestin; U2OS MC4R beta-arrestin complementation, luminescence; percent of melanotan II response, DMSO zero; activation, % at 8.9 µM; actives 0.98% (n = 360,000); P32245;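 active means activation above a per-plate cutoff, the mean activation of sample wells on that plate plus 3 SD, cut at about 8% in these data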
# * = called active by the depositor; ? = inconclusive; / = not tested or not shown.
SMILES,NLRP3 yeast inh,NALP1 yeast inh,MC4R antag cAMP,Bfl-1 A1 inh,Tb MetRS inh,MC4R barr agon
O=C(Nc1ccncc1)c1cc(-c2cccc(Br)c2)nc2ccccc12,7,/,18,0,0,22*
CCC(c1nnnn1-c1ccc2c(c1)OCCO2)N1CCN(Cc2c(F)cccc2Cl)CC1 (centres undefined),/,/,/,/,-1,/
Cc1cc(C)c(C(=O)Cn2nc(C(=O)O)c3ccccc3c2=O)cc1C,0,12,2,0,0,1
Cc1ccc2nc(SCc3ccc([N+](=O)[O-])cc3)[nH]c2c1,15,-16,0,1,19*,-2
O=C(CN(CCc1ccccc1)S(=O)(=O)c1ccc(Br)cc1)N/N=C/c1ccc2c(c1)OCO2,4,18,12,0,0,8.5*
O=[N+]([O-])c1ccc(OCC(O)CN2CCN(c3ccccc3F)CC2)cc1 (centres undefined),23,46*,5,2,0,2
Cc1ccc(N2CC(C(=O)Nc3nnc(SCCN4CCOCC4)s3)CC2=O)cc1C (centres undefined),8,22,2,-2,-1,-1
COc1ccc(CNC(=O)COC(=O)c2cc(-c3ccc(Cl)s3)nc3ccccc23)cc1,-14,-17,0,0,0,9.2*
CN1CCc2nc3sc(C(=O)C45CC6CC(CC(C6)C4)C5)c(N)c3cc2C1,16,6,0,0,-2,12*
CN(C)c1cccc(C(=O)OCCCC(=O)c2ccc(F)cc2)c1,47,/,-2,0,0,0
COc1ccc(-c2csc3ncnc(NCCO)c23)cc1,7,16,-1,0,0,1
O=C(CSc1nnc(CCc2nc3ccccc3[nH]2)n1-c1ccccc1)NCc1ccco1,16,-8,3,1,1,0
CCCCn1cnc2c(sc3nc4c(cc32)CSC(C)(C)C4)c1=O,11,31,3,-1,0,-2
O=C(CCN1CCCCC1)N1CCc2c([nH]c3ccccc23)C1c1cccnc1 (centres undefined),/,/,1,/,0,-3
COc1ccc(-c2cc(C(=O)N/N=C(\C)c3cccnc3)c3cc(C)ccc3n2)cc1OC,6,7,15,-2,0,-2
COc1ccc(OCc2cc(C(=O)N3CCN(CC4CC4)CC3)no2)c(Cl)c1,18,28*,10,0,2,-2
Cc1ccc(Nc2cc(C)nc(NCc3ccccc3)n2)cc1,18,51*,12,0,0,0
CCOC(=O)c1cnc2ccc(OCC)cc2c1NCc1cccnc1,19,25,25,2,0,2
O=C(Nc1cc(C(F)(F)F)ccc1Cl)C1CCN(c2nnc(-n3cccc3)s2)CC1,/,-94,2,/,-1,8.6*
C/C(CCc1oc2c(Br)cc(Br)cc2c1-c1ccc(C)o1)=N\O,-5,4,6,0,15*,0
c1ccc2c(c1)[nH]c1c(NCC3CCCO3)ncnc12 (centres undefined),9,22,3,0,54*,0
CCc1ccc(C2CC(c3ccccc3)Nc3nc(N)nn32)cc1 (centres undefined),6,-2,-4,1,-1,5
Cc1ccc(-n2c3c(c(=O)[nH]c2=S)C(C(F)(F)F)(C(F)(F)F)NC(=O)N3)cc1,8,41*,8,0,-1,-1
CC(C)Oc1ccc(C(CC(=O)O)c2ccc(F)cc2)cc1 (centres undefined),17,/,4,0,0,-1
Cc1cc(Cc2ccc([N+](=O)[O-])cc2)c(C)cn1,6,14,-6,0,-1,1
CC(C)CN(C(=O)c1cccs1)C1CCS(=O)(=O)C1 (centres undefined),23,/,10,/,0,-3
Clc1ccc(OCc2nn3c(-c4ccccc4)nnc3s2)c(Cl)c1,-12,39,12,0,0,8.9*
CCCCCCCCCCCC(=O)NC(C(=O)O)C(O)c1ccccc1 (centres undefined),0,27*,2,0,0,-1
COc1cccc(-c2sc3cc(OC)c(OC)cc3c2-c2ccc(OCCN3CCCCC3)cc2)c1,/,/,14,/,-2,11*
